Results pooled from the literature.
Compare with care: the assays were run in different laboratories.
Target: STE20/SPS1-related proline-alanine-rich protein kinase (STK39, Homo sapiens, UniProt Q9UEW8)

COc1ccc(COc2ccc(Cc3cnc(N)nc3N)cc2OC)cc1
remaining signal (cell-free assay; 0.5 µM): 87.6%

CCC(=O)N[C@@H]1CC[C@H](C(=O)N(C)c2ccc(-c3nc4ccccc4o3)cc2)C1
remaining binding (cell-free assay; competition with immobilised ligand; 1 µM): 73%

N#CCCc1ccc2c(c1)-c1[nH]c3ccc([N+](=O)[O-])cc3c1CC(=O)N2
remaining signal (cell-free assay; 0.5 µM): 96.4%

Cn1cncc1C1=CN(c2ncnc3[nH]cnc23)CCS1
inhibition (enzyme activity; inhibitor; radiometric; 2 µM): 87.3%

Cc1ccc(NC(=O)c2ccc(CN3CCN(C)CC3)cc2)cc1Nc1nc(-c2cccnc2)cs1
remaining signal (cell-free assay; 0.5 µM): 94%

Cn1cnc(Br)c1C1=CN(c2ncnc3[nH]cnc23)CCS1
inhibition (enzyme activity; inhibitor; radiometric; 50 nM): 65.5%

O=C(Nc1cnn(-c2csc(C(=O)NC3COC3)c2)c1)Nc1c(F)cccc1Cl
remaining activity (enzyme activity; inhibitor; 5 µM): 82.3%

Nc1ncnc2occ(-c3ccc(NC(=O)Nc4cc(C(F)(F)F)ccc4F)cc3)c12
remaining signal (cell-free assay; inhibitor; 20 µM): 19%

CNC(=O)Nc1ccc2c(c1)[C@@]1(CC2)OC(=O)N(CC(=O)N(Cc2ccc(F)cc2)[C@@H](C)C(F)(F)F)C1=O
remaining binding (cell-free assay; competition with immobilised ligand; 1 µM): 100%

CC(C)(C)c1nc2c(s1)c1nc(N)ncc1c1ccc(NS(=O)(=O)c3c(F)cccc3F)c(F)c12
remaining activity (enzyme activity; inhibitor; radiometric; 1 µM): 92%

O=C(Nc1ccc(Oc2ccc(F)cc2)cc1)N1CCc2ncccc2[C@H]1c1ccc(F)cc1
remaining binding (cell-free assay; competition with immobilised ligand; 1 µM): 82%

O=C(Nc1cnn(-c2csc(C(=O)NC3COC3)c2)c1)Nc1ccccc1Cl
remaining activity (enzyme activity; inhibitor; 5 µM): 87.5%
